The text below walks through data of ChEMBL document CHEMBL1124035, “1-Amino-substituted 4-methyl-5H-pyrido[4,3-b]indoles (gamma-carbolines) as tricyclic analogues of ellipticines: a new class of antineoplastic agents” (1988).

For assay [1], the system named is Mus musculus. Description: Antitumor activity against P388 leukemia in mice at a dose of 20 mg/kg administered intraperitoneally for 5 days. The assay is classed as functional. The conditions noted are these: route intraperitoneal. The gist of the method: (§1)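 CDF1 hybrid male or female mice, 10 per group, were inoculated ip with 10^6 viable P388 cells on day 0. Drugs in distilled water were given ip (0.1 mL/10 g body weight) daily D1-5. Vehicle, 5-fluorouracil and BD 84 were given the same way. T/C = median survival day of treated / controls × 100; T/C > 128% was significant; cures counted at D60.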

The next assay relates to Calf thymus DNA. Description: Apparent DNA affinity constant. The assay is classed as nucleic-acid assay. To be noted: Bos taurus. In short, it runs like this: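 Apparent DNA affinity constant was measured by competition with ethidium bromide. Buffer was 20 mM Na2HPO4/NaH2PO4, 0.1 M NaCl, 1 mM EDTA, pH 7.4, with calf thymus DNA at 10 μg/mL. Values are given in 10^6 M⁻¹.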

The subject of assay [2] is Mus musculus. Put plainly: Antitumor activity against P388 leukemia in mice at a dose of 5 mg/kg administered intraperitoneally for 5 days. The assay is classed as functional. To be noted: route intraperitoneal. The gist of the method: (§2)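 CDF1 hybrid male or female mice, 10 per group, were inoculated ip on day 0 with 10^6 viable P388 leukemia cells. Drug in distilled water was given ip (0.1 mL/10 g body weight) daily on days 1-5, with vehicle, 5-fluorouracil and BD 84 controls given the same way. T/C = median survival of treated/controls × 100; T/C > 128% counted as significant.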

Assay [3] concerns Mus musculus. Put plainly: Antitumor activity against P388 leukemia in mice at a dose of 40 mg/kg administered intraperitoneally for 5 days; Nontoxic at this dose. The class given is functional. The conditions noted are these: route intraperitoneal. In short, it runs like this: as §2
Assay [4] deals with Mus musculus. Put plainly: Antitumor activity against P388 leukemia in mice at a dose of 10 mg/kg administered intraperitoneally for 5 days. The conditions noted are these: route intraperitoneal. The class given is functional. The gist of the method: as §1
The test system of another assay is L1210. Description: Ability to reduce the cell count to 50% in L1210 culture cells. The class given is functional. The conditions noted are these: Mus musculus, read-out: ID50 (the source's name). The gist of the method:
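L1210 cells in exponential growth in RPMI 1640 with 2 mM glutamine, penicillin/streptomycin and 10% FCS, 37 °C, 5% CO2. Drugs dissolved in distilled water were added to cells at 0.8 × 10^5 cells/mL for 48 h, then cells were counted. ID50 is the concentration halving cell proliferation versus controls, from regression of dose-response data; mean of two independent experiments.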

Assay [5] has as its system Mus musculus. Description: Antitumor activity against P388 leukemia in mice at a dose of 6 mg/kg administered intraperitoneally for 5 days. The assay is classed as functional. To be noted: route intraperitoneal. In short, it runs like this:
as §2

In assay [6] the test system is Mus musculus. Description: Antitumor activity against P388 leukemia in mice at a dose of 24 mg/kg administered intraperitoneally for 5 days. The conditions noted are these: route intraperitoneal. The assay is classed as functional. The gist of the method: as §2
The subject of assay [7] is Mus musculus. Description: Antitumor activity against P388 leukemia in mice at a dose of 50 mg/kg administered intraperitoneally for 5 days. The class given is functional. To be noted: route intraperitoneal. The gist of the method: as §2
In assay [8] the test system is Mus musculus. Description: Antitumor activity against P388 leukemia in mice at a dose of 12 mg/kg administered intraperitoneally for 5 days. The assay is classed as functional. The conditions noted are these: route intraperitoneal. In short, it runs like this:
as §1

Assay [9] concerns Mus musculus. Description: Antitumor activity against P388 leukemia in mice at a dose of 100 mg/kg administered intraperitoneally for 5 days. The class given is functional, organism-based. Set-up: dose 100 mg/kg. The gist of the method:
as §1

Turning to `CCN(CC)CCNc1ncc(C)c2c1c1cc(O)ccc1n2C`, the T/C with Mus musculus [1] came out at 182%; in the assay with Mus musculus [2], 142%; in the assay on Mus musculus [3], 137%; with Mus musculus [4], 153%. The K aff in the assay on Calf thymus DNA was found to be 110000 M⁻¹. Moreover, the IC50 in the assay on L1210 was 150 nM.
With `CCN(CC)CCCNc1ncc(C)c2c1c1ccccc1n2C`, the T/C was 105% in the assay on Mus musculus [5]; 118% in the assay with Mus musculus [6]; 131% in the assay with Mus musculus [7]; 110% in the assay on Mus musculus [8]; “Toxic” in the assay on Mus musculus [9]. Moreover, in the assay with Calf thymus DNA, the K aff is 160000 M⁻¹. Further, the IC50 with L1210 is 720 nM.

What is called T/C is the ratio of treated to control.
